# Screens deposited in PubChem by several laboratories.
# In the library only some 1.8% were active in any assay of this set; here they are far more common.
# TNAP inh noacc – inhibitors of human TNAP without phosphate acceptor | inhibition, % at 20 µM | P05186 | purified TNAP, CDP-star luminescence, 30 min | 200,000 tested, 0.26% active;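 active = tissue-nonspecific alkaline phosphatase inhibition above about 50% at 20 µM in the single-dose screen, limit read from the data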;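 also: 0% = DMSO negative control and 100% = EDTA positive control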
# Target sequence (P05186 whole entry, looked up): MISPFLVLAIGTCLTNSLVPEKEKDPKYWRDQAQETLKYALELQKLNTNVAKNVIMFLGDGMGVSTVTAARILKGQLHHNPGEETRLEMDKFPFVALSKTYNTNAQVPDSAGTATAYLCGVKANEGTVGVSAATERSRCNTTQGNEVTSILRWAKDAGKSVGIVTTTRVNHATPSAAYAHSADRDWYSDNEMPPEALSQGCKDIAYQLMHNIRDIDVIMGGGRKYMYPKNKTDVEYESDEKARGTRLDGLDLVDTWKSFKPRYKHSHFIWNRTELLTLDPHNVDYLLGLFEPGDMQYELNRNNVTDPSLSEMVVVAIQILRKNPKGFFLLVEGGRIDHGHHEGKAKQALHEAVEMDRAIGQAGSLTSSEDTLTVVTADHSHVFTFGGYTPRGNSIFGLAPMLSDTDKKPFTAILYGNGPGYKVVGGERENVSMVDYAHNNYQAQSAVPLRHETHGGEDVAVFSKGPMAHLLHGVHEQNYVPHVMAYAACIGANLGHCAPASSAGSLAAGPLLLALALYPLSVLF
# Ins promoter up – MIN6 insulin promoter up-regulation; MIN6 insulin promoter-GFP reporter, high-content imaging; hits give high values; z-score at 5 µM; 190,000 tested, 0.3% active;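 active = z-score above 3 at 5 µM with at least 500 cells counted in the well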
# p47phox inh – inhibitors of human p47phox binding; inhibition, % at 24.7 µM; AID 1274; 220,000 tested, 0.53% active; p47phox/p22phox peptide binding, fluorescence polarization, 2 h;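 active = inhibition above about 30%, limit read from the data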;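 also: 0% = p47phox with labelled peptide and 100% = labelled peptide alone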
# TNAP act hi DEA – increases human TNAP activity under high phosphate acceptor concentration. P05186. activation factor at 20 µM. AID 1136. purified TNAP, CDP-star luminescence, 1 M DEA, 30 min; hits give high values; 0 = EDTA background, 1 = DMSO-only activity. 200,000 tested, under 10 active;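 active = activation factor at least 2 at 20 µM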
#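 Test system – human TNAP · Doses – 20 µM single point · Incubation – 30 min, room temperature · Signal – luminescent substrate turnover signal · Read-out basis – activation factor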
# Autophagy HCS – modulators of autophagy; calls only at 10 µM (by protocol); 190,000 tested, 0.98% active; MEF GFP-LC3 puncta imaging; test concentration mostly 10 µM;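 active = percentage of spot-positive cells more than 3 SD above its plate mean, without a fluorescence outlier flag or 80% toxicity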;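 also: spot-positive cell cutoff set from DMSO-treated cells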
# TNAP inh hi DEA – blocks human TNAP under high phosphate acceptor concentration | P05186 | purified TNAP, CDP-star luminescence, 1 M DEA | inhibition, % at 20 µM | 200,000 tested, 0.03% active;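 active = over 50% inhibition of tissue-nonspecific alkaline phosphatase at 20 µM in the single-dose screen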;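 also: plate controls were DMSO wells for no effect and EDTA-quenched wells as full inhibition for full effect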
# Starred values were filed as active, the others as inactive; i = inactive; u = inconclusive; x = not tested or not shown; + = active, no number.
SMILES,TNAP inh noacc,Ins promoter up,p47phox inh,TNAP act hi DEA,Autophagy HCS,TNAP inh hi DEA
Cc1nc(N=Nc2ccc(O)cc2)n[nH]1,x,0.58,2,x,x,x
CCCc1cc(=O)[nH]c(SCC(=O)NCCCC(=O)OCC)n1,-3,3.1*,3,1,i,-3
Cc1nc2sccc2c(=O)n1-c1cccc(Cl)c1,-4,0.13,-4,1,i,-1
CCC(=O)n1nc(-c2ccc(OC)cc2)nc1SC,54*,x,-12,1,i,3
O=C(CSc1ccsc1[N+](=O)[O-])NCc1ccco1,-8,-0.47,-6,1,i,-1
CCN1C(=O)CC(N2CCN(C(c3ccccc3)c3ccccc3)CC2)C1=O (stereo unspecified),-9,1.4,0,1.1,i,-6
O=C(Nc1nc2ccc([N+](=O)[O-])cc2s1)C1CCCO1 (stereo unspecified),-2,0.16,3,1,+,1
CN1/C(=C\C=C2/SC(=S)NC2=O)C(C)(C)c2ccccc21,41,x,-234,0.5,i,51*
Nc1nc(SCC(=O)Nc2ccccc2C(F)(F)F)[nH]c(=O)c1-c1ccccc1,1,0.05,-2,1,i,-1
Oc1cc2c(cc1O)C1c3ccc(O)c(O)c3OCC1(O)C2 (stereo unspecified),87*,-0.09,-62,0.7,i,34
COCCOC(=O)c1[nH]c2c(c1C)C(=O)CC(c1cccs1)C2 (stereo unspecified),-21,0.49,-4,1,+,-4
CN1C(=O)C(O)(CC(=O)c2cccnc2)c2ccccc21 (stereo unspecified),-5,x,-5,1,i,1
Nc1nc(CCOc2ccc(F)cc2)cs1,2,x,40*,1,i,-3
NS(=O)(=O)c1ccc(CCNC(=O)c2ccccc2F)cc1,-5,0.42,-5,1.1,i,-6
Cc1ccc(S(=O)(=O)/N=C2/C=C(Sc3ncn[nH]3)C(=O)c3ccccc32)cc1,50,1.4,53*,0.9,i,14
N#CCCN(C(=O)COC(=O)c1ccc(CNS(=O)(=O)c2ccc(F)c(Cl)c2)cc1)c1ccc(F)cc1,-3,0.63,3,1,i,3
COc1ccc(C(=O)Nc2ccc(Cl)cc2C(=O)NCc2ccco2)cc1,6,x,-13,1,i,-2
CN1C(=O)C(N=Nc2ccccc2C(=O)O)N(C)C1=S (stereo unspecified),23,-0.17,-22,0.8,i,21
CC(Oc1ccc(Cl)cc1Cl)C(=O)Nc1ccc(N2CCN(C)CC2)cc1 (stereo unspecified),-4,-0.12,9,1,+,1
CC(C)(C)c1ccc(CN2N=Nc3ccccc3S2(=O)=O)cc1,-3,0.13,34*,1,i,-2
Cc1cc(/C=C2\Sc3ccccc3N2C)cc(C)[n+]1CC1CCCO1 (stereo unspecified),-2,u,-2,0.9,+,14
COc1cccc(-c2cc(C(F)(F)F)c(C#N)c(=O)[nH]2)c1,-9,0.61,1,1,+,-4
CCOc1ccccc1NC(=S)N1CCC(NC(=O)C(C)(C)C)CC1,-8,0.69,1,1.1,i,-5
COC(=O)c1sc2cc([N+](=O)[O-])cc(SCC(C)C)c2c1N,-1,u,-10,0.9,+,10
CCOC(=O)c1c(-c2ccccc2)csc1NC(=O)/C(C#N)=C/c1ccc(OC)c(OC)c1,9,-0.21,-24,1,+,1
SMILES,TNAP inh noacc,Ins promoter up,p47phox inh,TNAP act hi DEA,Autophagy HCS,TNAP inh hi DEA
CCN(CC)C(=O)Cn1cc(C(=O)C(=O)N2CC=C(c3ccccc3)CC2)c2ccccc21,-5,0.05,-2,1,i,1
CCn1c(=O)cc(SCC(=O)Nc2ccc(C)cn2)c2ccccc21,14,0.34,-14,1,+,-4
O=c1ccc(NS(=O)(=O)c2ccccc2)cn1Cc1ccc(Cl)c(Cl)c1,-6,4.3*,0,1,i,0
COC(=O)c1c(NC(=O)COC(=O)CCc2ccc(S(=O)(=O)N3CCOCC3)cc2)sc2c1CCC2,-15,1.7,-27,1,i,-4
Nc1cc2c(cc1[N+](=O)[O-])OCCOCCOCCO2,0,0,0,1,i,4
N#Cc1nc(-c2ccc(OCc3ccccc3)cc2)oc1N1CCC(C(N)=O)CC1,-5,1.1,55*,1,i,-3
O=C(N/N=C/c1cccnc1)C1CC1(c1ccccc1)c1ccccc1 (stereo unspecified),-2,x,-3,1,i,2
Cc1ccccc1OCc1nnc(SCC(=O)NCc2ccco2)n1C,-14,-0.57,+,1.1,i,-5
Cc1cccc(C)c1OCC(O)CN1CCC(CN2C(=O)c3cccc4cccc(c34)C2=O)CC1 (stereo unspecified),-1,-1,-8,1,+,-5
COc1cc2c(c(OC)c1OC)-c1c(cc(OC)c(OC)c1OC)C[C@](C)(O)[C@@H](C)C2,x,x,-3,x,x,x
CCOC(=O)c1sc2ncc([N+](=O)[O-])cc2c1N,x,-0.11,1,x,x,x
O=C(CSc1nnc(-c2cccnc2)n1C1CCCCC1)NC1CCCC1,-12,x,-7,1.1,+,-6
Cc1ccccc1C(=O)c1cccn1CC(=O)NCCN1CCN(c2cccc(C)c2C)CC1,4,-1.2,-4,1,+,4
COc1ccc2cc(C)c3nnc(SCC(=O)Nc4nc(-c5ccccc5)cs4)n3c2c1,-4,-0.11,5,1,+,0
CC(C)(C)NC(=O)c1ccccc1-c1nc(-c2ccccc2Cl)no1,-9,x,43*,1.1,i,-7
CS(=O)(=O)c1ccccc1-c1nnc(-c2ccc(Cl)cc2)o1,-6,-0.1,-3,1,i,2
FC(F)(F)c1cc(-c2ccco2)nc(NCCc2ccccc2)n1,-6,0,-11,1,i,-1
CCN1/C(=C\c2ccc3cc(C)ccc3[n+]2CC)Sc2cc(C)c(C)cc21,10,u,7,0.7,+,25
C=CCOc1ccc(CNc2nccs2)cc1OCC,-11,x,-22,1,i,-3
CN1/C(=C\C=N\O)C(C)(C)c2ccccc21,-6,0.18,-29,1,i,-4
O=C(c1ccc([N+](=O)[O-])cc1)N(Cc1ccc(Cl)cc1)N1C(=O)CCCC1=O,-4,-0.21,-2,1,+,2
N/C(=N\c1nc(CSc2ccc(Cl)cc2)cc(=O)[nH]1)Nc1cccc2ccccc12,-23,x,-3,1,+,0
COCCCNC(=O)CN(c1ccc(OC)cc1)S(=O)(=O)c1ccc(NC(C)=O)cc1,-1,-0.98,8,1.1,i,-6
CCOC(=O)Nc1csnn1,x,-0.77,-11,x,x,x
